From ChEMBL document CHEMBL2150947, “Pyrazolopyridine inhibitors of B-Raf(V600E). Part 4: rational design and kinase selectivity profile of cell potent type II inhibitors” (Bioorg Med Chem Lett, 2012) come the findings set out here.

Assay [1] addresses T1, Serine/threonine-protein kinase B-raf (Homo sapiens, UniProt P15056, V600E). In words: Inhibition of B-Raf V600E mutant in human Malme-3M cells assessed as ERK phosphorylation. It is filed as cell-based. Put shortly:
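Mechanistic cellular read-out: inhibition of basal ERK phosphorylation in Malme-3M melanoma cells; IC50 taken as the mean of at least two experiments.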

Assay [2] has as its target T1, Serine/threonine-protein kinase B-raf. In words: Inhibition of full length B-Raf V600E mutant.

Bounds are passed on as bounds.

T1 sequence (P15056 2-766 V600E limits assumed): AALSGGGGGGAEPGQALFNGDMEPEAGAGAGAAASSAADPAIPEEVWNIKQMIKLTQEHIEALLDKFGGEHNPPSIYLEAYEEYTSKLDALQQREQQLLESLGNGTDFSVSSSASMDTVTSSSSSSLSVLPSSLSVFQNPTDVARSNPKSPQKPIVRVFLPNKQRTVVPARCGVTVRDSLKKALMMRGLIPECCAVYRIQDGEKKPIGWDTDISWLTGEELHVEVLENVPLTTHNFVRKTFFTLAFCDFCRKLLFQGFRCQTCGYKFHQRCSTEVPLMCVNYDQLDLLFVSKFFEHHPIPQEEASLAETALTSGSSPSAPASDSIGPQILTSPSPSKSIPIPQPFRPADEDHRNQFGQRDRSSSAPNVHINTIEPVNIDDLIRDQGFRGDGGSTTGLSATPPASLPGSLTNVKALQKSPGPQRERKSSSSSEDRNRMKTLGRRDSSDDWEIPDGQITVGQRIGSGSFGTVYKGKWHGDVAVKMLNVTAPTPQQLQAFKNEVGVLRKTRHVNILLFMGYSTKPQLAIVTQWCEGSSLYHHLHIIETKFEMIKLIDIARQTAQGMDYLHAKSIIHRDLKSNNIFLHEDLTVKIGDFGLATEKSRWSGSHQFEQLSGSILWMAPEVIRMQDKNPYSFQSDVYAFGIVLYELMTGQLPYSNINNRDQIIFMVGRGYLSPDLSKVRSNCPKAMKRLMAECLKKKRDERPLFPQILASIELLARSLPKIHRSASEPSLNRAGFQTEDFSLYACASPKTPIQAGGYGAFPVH

With `CC(C)(C#N)c1cccc(C(=O)Nc2ccc(F)c(C(=O)Nc3cnc4[nH]ncc4c3)c2F)c1`, the figures for the IC50 in assay [1] and in assay [2] were 0.43 µM and 0.0035 µM, respectively.

Take `COc1n[nH]c2ncc(NC(=O)c3c(F)ccc(NC(=O)c4ccccc4)c3F)cc12`: the IC50 (in general, the point on the concentration scale where inhibition reaches its midpoint) in assay [1] is more than 12 µM; in assay [2], 0.039 µM.

In the case of `COc1n[nH]c2ncc(NC(=O)c3c(F)ccc(NC(=O)c4cccc(C(C)(C)C#N)c4)c3F)cc12`, the IC50 in assay [1] stood at 0.18 µM.

In the case of `CC(C)(C#N)c1cccc(C(=O)Nc2ccc(F)c(C(=O)Nc3cnc4[nH]ccc4c3)c2F)c1`, the IC50 was determined as 0.44 µM in assay [1] and 0.0068 µM in assay [2].

Regarding `CC(C)(C#N)c1cccc(C(=O)Nc2ccc(F)c(C(=O)Nc3cnc4[nH]nc(C5CC5)c4c3)c2F)c1`, the IC50 in assay [1] was 0.52 µM; in assay [2] it was 0.003 µM.

`COc1n[nH]c2ncc(NC(=O)c3cc(NC(=O)c4cccc(C(C)(C)C#N)c4)ccc3F)cc12`: the IC50 in assay [1] worked out at 0.02 µM; in assay [2], 0.001 µM.

For the compound `COc1n[nH]c2ncc(NC(=O)c3cccc(NC(=O)c4cccc(C(C)(C)C#N)c4)c3)cc12`, the IC50 in assay [1] stood at 0.14 µM; in assay [2], 0.0009 µM.

As to `COc1n[nH]c2ncc(NC(=O)c3cccc(NC(=O)c4cccc(C(C)(C)C#N)c4)c3F)cc12`, the IC50 in assay [1] was found to be 1.8 µM; in assay [2], 0.0051 µM.

As to `COc1n[nH]c2ncc(NC(=O)c3cc(NC(=O)c4ccc(Cl)c(C(F)(F)F)c4)ccc3F)cc12`, the IC50 came out at 0.096 µM in assay [1] and 0.0013 µM in assay [2].

As for `COc1n[nH]c2ncc(NC(=O)c3cc(NC(=O)c4cccc(C(C)(C)C#N)c4)ccc3Cl)cc12`, the IC50 in assay [1] was 0.022 µM; in assay [2], 0.0012 µM.

Take `COc1n[nH]c2ncc(NC(=O)c3cc(NC(=O)c4cccc(C(C)(C)C#N)c4)ccc3C)cc12`: the values for the IC50 in assay [1] and in assay [2] were 0.018 µM and 0.0019 µM, respectively.

Take `COc1n[nH]c2ncc(NC(=O)c3cccc(C(=O)Nc4ccccc4)c3)cc12`: the values for the concentration for half-maximal inhibition (IC50) in assay [1] and in assay [2] were more than 10 µM and 0.08 µM, respectively.

Regarding `COc1n[nH]c2ncc(NC(=O)c3cc(C(=O)Nc4cccc(C(F)(F)F)c4)ccc3C)cc12`, the half-maximal inhibitory concentration (IC50) turned out to be 0.052 µM in assay [1] and 0.0066 µM in assay [2].

As for `O=C(Nc1ccccc1)Nc1cccc(C(=O)Nc2cnc3[nH]ncc3c2)c1`, the IC50 in assay [1] was more than 10 µM; in assay [2] it was 0.0007 µM.
